Laboratory results as given in ChEMBL document CHEMBL6127097, “Structure-Guided Discovery of cis-Hexahydro-pyrido-oxazinones as Reversible, Drug-like Monoacylglycerol Lipase Inhibitors” (J Med Chem, 2024).
Blank lines part the entries; values can stand above or below the molecule they belong to. The source made the active and inactive calls. The rule behind the calls is not given here.

How the values were obtained:
[1] = Octanol-water partition coefficient, logD of the compound at pH 7.4 incubated for 1.5 hrs by shake flask based LC-UV/MS analysis; assay type: physicochemical; conditions: pH 7.4, 1.5 h, 1.5 h
How it was run: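 CAMDIS shake-flask variant. 10 mM DMSO stock is diluted into 25 mM phosphate pH 7.4 over a 1-octanol-impregnated PVDF membrane and shaken 1.5 h at 21 °C, at two octanol/buffer ratios, in triplicate. Remaining aqueous concentration is read by LC/MS; logD comes from the difference with and without octanol.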

[2] = Chemical stability at pH 4 incubated for 2 hrs; assay type: physicochemical; conditions: buffer, pH 4, 2 h
How it was run: (§1)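 Compound was held in aqueous buffer at the stated pH for 2 h at 37 °C.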

[3] = Chemical stability at pH 6.5 incubated for 2 hrs; assay type: physicochemical; conditions: buffer, pH 6.5, 2 h; how it was run: as §1
[4] = Chemical stability at pH 8 incubated for 2 hrs; assay type: physicochemical; conditions: buffer, pH 8, 2 h; how it was run: as §1
[5] = Clearance in mouse microsomes; assay type: ADME, Microsome
[6] = Clearance in human hepatocytes assessed per 10 million cells; assay type: ADME, cell-based, Hepatocyte; conditions: read-out: CLH
human P-gp = experiment: Apparent permeability across apical to basolateral side in pig LLC-PK1 cells expressing human P-gp; assay type: ADME, cell-based, Sus scrofa
How it was run: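 LLC-PK1 porcine kidney cells transfected with human or mouse P-gp were grown as polarized monolayers on filter membranes. Compound was dosed to the apical side and receiver appearance followed over 3 h at 37 °C. A→B Papp was measured with the P-gp inhibitor zosuquidar present at 1 µM.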

[7] = AUClast in Wistar rat at 10 mg/kg, ip measured upto 24 hrs by LC-MS/MS analysis; assay type: ADME, organism-based; conditions: in vivo
CYP2C9 = CYP2C9 (Homo sapiens, UniProt P11712); experiment: Inhibition of CYP2C9 (unknown origin) at 10 uM relative to control; assay type: ADME
[8] = Average drug concentration in mouse plasma at 3 mg/kg, ip measured after 4 hrs; assay type: ADME, organism-based; conditions: in vivo
How it was run: (§2)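 Mice received 3, 10 or 30 mg/kg i.p. The compound was dissolved in DMSO/Tween 80 (1:1) and diluted with 8 parts saline (NaCl/DMSO/TW80 80/10/10). Plasma was taken 4 h after injection and average concentrations reported.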

[9] = Average drug concentration in mouse plasma at 10 mg/kg, ip measured after 4 hrs; assay type: ADME, organism-based; conditions: in vivo; how it was run: as §2
[10] = Drug concentration in mouse CSF at 10 mg/kg, ip measured after 4 hrs; assay type: ADME, organism-based, Cerebrospinal fluid; conditions: read-out: Ct
[11] = Average drug concentration in mouse plasma at 30 mg/kg, ip measured after 16 hrs; assay type: ADME, organism-based; conditions: in vivo
How it was run: (§3)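 In a time course, mice were injected i.p. with 30 mg/kg in NaCl/DMSO/Tween 80 (80/10/10). Average plasma levels were determined at the stated time points over 24 h.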

[12] = Average drug concentration in mouse plasma at 30 mg/kg, ip measured after 24 hrs; assay type: ADME, organism-based; conditions: in vivo; how it was run: as §3
[13] = molecular target: T1, Monoglyceride lipase (Rattus norvegicus) (UniProt Q8R431); experiment: Binding affinity to rat MAGL assessed as association rate constant by SPR analysis
T1 sequence (whole entry): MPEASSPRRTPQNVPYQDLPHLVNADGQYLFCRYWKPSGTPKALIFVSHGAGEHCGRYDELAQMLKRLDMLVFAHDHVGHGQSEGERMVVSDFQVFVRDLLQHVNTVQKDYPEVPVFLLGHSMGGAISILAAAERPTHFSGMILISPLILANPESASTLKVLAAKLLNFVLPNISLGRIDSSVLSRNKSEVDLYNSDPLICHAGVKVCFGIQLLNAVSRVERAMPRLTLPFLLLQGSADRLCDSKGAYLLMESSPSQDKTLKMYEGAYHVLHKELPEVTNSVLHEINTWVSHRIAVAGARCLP
How it was run: (§4)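 Human or rat MAGL was immobilized by amine coupling without ethanolamine quenching. Runs were done at 18 °C in 10 mM HEPES, 150 mM NaCl, 0.05% P20, 50 µM EDTA, pH 7.4, with 1% DMSO. Single-cycle kinetics used five concentrations, top 1 µM in 2-fold steps, at 30 µL/min, giving kon, koff and Kd.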

[14] = molecular target: T2, Monoglyceride lipase (Homo sapiens) (UniProt Q99685); experiment: Binding affinity to human MAGL assessed as dissociation rate constant by SPR analysis; how it was run: as §4
T2 sequence (whole entry): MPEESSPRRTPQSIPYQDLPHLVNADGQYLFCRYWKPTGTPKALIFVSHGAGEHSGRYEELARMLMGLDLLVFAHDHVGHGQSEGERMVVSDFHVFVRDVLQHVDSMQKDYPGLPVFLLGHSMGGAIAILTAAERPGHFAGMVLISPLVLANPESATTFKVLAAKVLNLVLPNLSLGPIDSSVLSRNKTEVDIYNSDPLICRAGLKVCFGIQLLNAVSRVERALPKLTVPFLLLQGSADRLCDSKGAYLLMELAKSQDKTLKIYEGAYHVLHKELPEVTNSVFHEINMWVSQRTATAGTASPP

Homo sapiens = species: Homo sapiens; experiment: Inhibition of serotonin transporter (unknown origin) at 10 uM relative to control
How it was run: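 Cerep panel of 50 off-targets, percent inhibition at 10 µM.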

LLC-PK1 = experiment: Substrate activity at human P-gp expressed in LLC-PK1 cells assessed as efflux ratio incubated for 3 hrs; assay type: cell-based
How it was run: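 LLC-PK1 porcine kidney cells transfected with human or mouse P-gp, grown as polarized monolayers on filter plates. Compound is dosed apically or basolaterally and transport followed 3 h at 37 °C. Efflux ratio comes from unidirectional Papp; 1 µM zosuquidar defines permeability without P-gp.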

Mus musculus = experiment: Downregulation of brain AA level in ip dosed mouse measured after 4 hrs; assay type: functional, organism-based; conditions: dose 3-30 mg/kg
How it was run: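 Mice received 3, 10 or 30 mg/kg i.p. in NaCl/DMSO/Tween 80 (80/10/10) and were sacrificed after 4 h. Arachidonic acid in brain extracts was measured by LC/MS.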

[15] = molecular target: T3, Monoglyceride lipase (Mus musculus) (UniProt O35678); experiment: In vivo receptor occupancy at MAGL receptor in mouse at 30 mg/kg, ip measured after 4 hrs; assay type: functional, organism-based
T3 sequence (whole entry): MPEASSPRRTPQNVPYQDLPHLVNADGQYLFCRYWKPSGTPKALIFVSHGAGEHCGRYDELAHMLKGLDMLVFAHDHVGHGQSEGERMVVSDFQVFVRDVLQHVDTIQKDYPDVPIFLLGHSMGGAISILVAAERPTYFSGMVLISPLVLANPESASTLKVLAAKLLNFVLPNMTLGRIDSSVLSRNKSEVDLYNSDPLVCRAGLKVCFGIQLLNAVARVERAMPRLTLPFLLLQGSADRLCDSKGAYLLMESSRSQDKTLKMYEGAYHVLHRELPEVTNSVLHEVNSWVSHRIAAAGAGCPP

[16] = molecular target: Fatty acid amide hydrolase (Mus musculus) (UniProt O08914); experiment: Inhibition of FAAH in mouse brain lysates at 10 uM by ABPP assay
Sequence of Fatty acid amide hydrolase (Mus musculus) (O08914 whole entry, looked up): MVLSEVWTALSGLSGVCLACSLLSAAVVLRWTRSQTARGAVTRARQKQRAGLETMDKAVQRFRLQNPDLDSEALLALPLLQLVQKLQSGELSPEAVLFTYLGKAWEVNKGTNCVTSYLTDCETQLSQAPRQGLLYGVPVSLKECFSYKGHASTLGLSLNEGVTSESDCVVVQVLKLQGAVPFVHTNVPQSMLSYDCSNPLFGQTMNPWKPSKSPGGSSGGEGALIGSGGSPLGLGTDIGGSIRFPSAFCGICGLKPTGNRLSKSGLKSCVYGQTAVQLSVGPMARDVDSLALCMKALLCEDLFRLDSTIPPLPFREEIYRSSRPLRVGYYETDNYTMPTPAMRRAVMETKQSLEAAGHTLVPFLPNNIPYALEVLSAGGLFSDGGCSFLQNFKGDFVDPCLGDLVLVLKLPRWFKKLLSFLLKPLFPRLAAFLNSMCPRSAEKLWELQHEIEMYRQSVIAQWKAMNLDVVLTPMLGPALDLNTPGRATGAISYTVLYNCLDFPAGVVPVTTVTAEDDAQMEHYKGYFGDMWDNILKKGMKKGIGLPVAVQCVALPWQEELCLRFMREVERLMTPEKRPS

Sequence of CYP2C9 (P11712 whole entry): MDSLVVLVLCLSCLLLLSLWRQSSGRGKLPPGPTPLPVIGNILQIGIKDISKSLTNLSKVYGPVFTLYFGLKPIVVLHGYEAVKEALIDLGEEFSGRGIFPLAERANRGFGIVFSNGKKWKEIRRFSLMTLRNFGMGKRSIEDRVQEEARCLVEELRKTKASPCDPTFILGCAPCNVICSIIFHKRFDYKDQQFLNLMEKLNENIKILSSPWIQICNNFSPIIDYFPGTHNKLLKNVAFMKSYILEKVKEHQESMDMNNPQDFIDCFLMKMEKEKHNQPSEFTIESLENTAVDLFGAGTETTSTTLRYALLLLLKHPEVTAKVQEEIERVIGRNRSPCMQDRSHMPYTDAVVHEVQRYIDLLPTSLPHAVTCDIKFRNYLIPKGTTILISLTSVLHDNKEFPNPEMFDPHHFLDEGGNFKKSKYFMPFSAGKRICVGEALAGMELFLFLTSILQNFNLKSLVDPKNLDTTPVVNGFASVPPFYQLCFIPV

logD [1]: 3.3
Stability [2]: Stable
Stability [3]: Stable
Stability [4]: Stable
microsomal CLint [5]: < 10 µL/min/mg
hepatocyte CLint [6]: 1.9 µL/min/1e6 cells
Papp A→B (human P-gp): 17.6 ×10⁻⁶ cm/s
AUC(0-t) at 24 h [7]: 40200 ng·h/mL
inhibition at 10 µM (CYP2C9): 3%
Cave [8]: 1901 nM
Cave [9]: 7496 nM
concentration at 4 h [10]: 123 nM
Cave [11]: 2955 nM
Cave [12]: 100 nM
Structure (SMILES): O=C1CO[C@H]2CCN(C(=O)N3CCC(Cc4ccc(C(F)(F)F)cc4)CC3)C[C@H]2N1 [listing 1 of 2 here]

K [13]: 2.6 10^5/M/s
K [14]: 7.5 10^-3/s
inhibition (Homo sapiens): 57%
Activity [15]: 93%
inhibition [16]: inactive
Structure (SMILES): O=C1CO[C@H]2CCN(C(=O)N3CCC(Cc4ccc(C(F)(F)F)cc4)CC3)C[C@H]2N1 [listing 2 of 2 here]
Ratio (LLC-PK1): 2.4
Activity (Mus musculus): Dose-Dependent Effect
